Results reported in PMC5299621 (The Journal of General Physiology, 2017).
Blank lines part the entries; values can stand above or below the compound they belong to.

How the values were obtained:
[1] = target: T1, hTRPM2 G1389A mutant (Homo sapiens, UniProt O94759, G1389A); test: Whole-cell recording of H2O2-induced TRPM2 currents, G1389A mutant; format: cell-based; details: extracellular H2O2, 10 mM / 30 mM
Procedure, shortened: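 Whole-cell recording at RT was done on transiently transfected HEK293 cells, alongside untransfected and WT-expressing cells. Pipette: 147 mM NaCl, 0.05 mM EGTA, 1 mM MgCl2, 10 mM HEPES, pH 7.3. Cells were held at 0 mV with a 500-ms ramp from −100 to 100 mV every 5 s. At least six cells per condition.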

[2] = target: T1, hTRPM2 G1389A mutant; test: Whole-cell recording of calcium-induced TRPM2 currents, G1389A mutant; format: cell-based; details: 50 mM calcium, intracellular solution
Procedure, shortened: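 Transiently transfected HEK293 cells were compared with untransfected and WT-expressing cells by whole-cell recording at RT. Cells were held at 0 mV with a 500-ms ramp from −100 to 100 mV every 5 s. At least six cells per condition.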

[3] = system: TRPM2 E1409K mutation; details: ref Perraud et al., 2005, Tóth et al., 2014; cited from earlier work
[4] = target: hTRPM2 T1347Y mutant (Homo sapiens, UniProt O94759, T1347Y); test: Whole-cell ADPR-induced currents, HEK293, T1347Y mutant; format: cell-based
hTRPM2 T1347Y mutant, sequence (O94759 whole entry T1347Y): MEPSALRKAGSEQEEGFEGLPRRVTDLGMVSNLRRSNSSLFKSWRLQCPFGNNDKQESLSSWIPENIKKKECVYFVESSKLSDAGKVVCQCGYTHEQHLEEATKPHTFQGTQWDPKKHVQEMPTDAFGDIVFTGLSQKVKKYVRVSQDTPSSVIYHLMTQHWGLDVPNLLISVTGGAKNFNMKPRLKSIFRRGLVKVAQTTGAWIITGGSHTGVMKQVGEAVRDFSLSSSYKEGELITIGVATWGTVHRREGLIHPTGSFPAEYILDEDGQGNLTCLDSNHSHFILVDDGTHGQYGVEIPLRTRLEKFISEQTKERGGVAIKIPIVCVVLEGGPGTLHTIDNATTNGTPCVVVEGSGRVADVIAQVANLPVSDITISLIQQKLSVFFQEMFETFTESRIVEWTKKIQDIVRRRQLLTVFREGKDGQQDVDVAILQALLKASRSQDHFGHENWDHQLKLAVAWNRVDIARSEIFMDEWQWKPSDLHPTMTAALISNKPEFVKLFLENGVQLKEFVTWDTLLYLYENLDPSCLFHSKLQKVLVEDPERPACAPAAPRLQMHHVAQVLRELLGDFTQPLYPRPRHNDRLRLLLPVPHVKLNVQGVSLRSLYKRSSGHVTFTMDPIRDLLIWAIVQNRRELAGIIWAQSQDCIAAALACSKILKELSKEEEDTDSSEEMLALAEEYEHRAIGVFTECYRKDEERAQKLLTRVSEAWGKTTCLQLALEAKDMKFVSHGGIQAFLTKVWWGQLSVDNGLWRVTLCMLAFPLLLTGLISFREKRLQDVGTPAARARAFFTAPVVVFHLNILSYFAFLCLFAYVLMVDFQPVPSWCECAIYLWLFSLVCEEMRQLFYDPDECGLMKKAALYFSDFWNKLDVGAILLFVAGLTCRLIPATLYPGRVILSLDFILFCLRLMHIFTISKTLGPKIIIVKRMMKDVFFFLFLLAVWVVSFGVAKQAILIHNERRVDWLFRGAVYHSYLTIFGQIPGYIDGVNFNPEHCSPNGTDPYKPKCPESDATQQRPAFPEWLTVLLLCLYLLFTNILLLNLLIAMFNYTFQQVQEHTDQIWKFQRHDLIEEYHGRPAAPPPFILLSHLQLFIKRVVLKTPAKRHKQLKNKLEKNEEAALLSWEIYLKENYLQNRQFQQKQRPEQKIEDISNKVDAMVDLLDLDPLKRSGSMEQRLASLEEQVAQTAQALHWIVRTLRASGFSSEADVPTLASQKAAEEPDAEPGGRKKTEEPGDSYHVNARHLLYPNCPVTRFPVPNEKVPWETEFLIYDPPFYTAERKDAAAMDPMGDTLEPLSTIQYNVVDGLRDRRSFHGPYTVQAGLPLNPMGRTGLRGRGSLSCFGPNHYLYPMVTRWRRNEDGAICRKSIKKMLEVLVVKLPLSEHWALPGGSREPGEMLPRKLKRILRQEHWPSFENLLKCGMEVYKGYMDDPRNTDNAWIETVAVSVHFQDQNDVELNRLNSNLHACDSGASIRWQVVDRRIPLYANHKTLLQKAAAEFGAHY

[5] = target: hTRPM2 E1409Q mutant (Homo sapiens, UniProt O94759, E1409Q); test: Whole-cell ADPR-induced currents, HEK293, E1409Q mutant; format: cell-based
hTRPM2 E1409Q mutant, sequence (O94759 whole entry E1409Q): as the sequence (O94759 whole entry T1347Y) above, with Y1347T, E1409Q counted along it

[6] = target: hTRPM2 WT channel (Homo sapiens, UniProt O94759); test: Whole-cell recording of ADPR-induced currents, HEK293 cells expressing WT hTRPM2; format: cell-based
hTRPM2 WT channel, sequence (O94759 whole entry): as the sequence (O94759 whole entry T1347Y) above, with Y1347T counted along it

[7] = target: hTRPM2 L1484A mutant (Homo sapiens, UniProt O94759, L1484A); test: Whole-cell ADPR-induced currents, HEK293, L1484A mutant; format: cell-based; details: 3 µM and 100 µM ADPR (Fig. 3 C)
hTRPM2 L1484A mutant, sequence (O94759 whole entry L1484A): as the sequence (O94759 whole entry T1347Y) above, with Y1347T, L1484A counted along it
Procedure, shortened: (§1)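 HEK293 cells were cotransfected with 50 ng EGFP plus 1 µg WT or mutant hTRPM2 plasmid and recorded 24–36 h later, choosing cells of similar fluorescence and size. Recording was whole-cell at RT. […] Cells were held at 0 mV with a 500-ms ramp from −100 to 100 mV every 5 s. Currents were normalized to same-day mean maximal WT current. EC50 came from Hill fits. At least five cells per condition.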

[8] = target: hTRPM2 Y1349F mutant (Homo sapiens, UniProt O94759, Y1349F); test: Whole-cell ADPR-induced currents, HEK293, Y1349F mutant; format: cell-based; details: Y1349F (Fig. 6 B)
hTRPM2 Y1349F mutant, sequence (O94759 whole entry Y1349F): as the sequence (O94759 whole entry T1347Y) above, with Y1347T, Y1349F counted along it
Procedure, shortened: as §1

[9] = target: T1, hTRPM2 G1389A mutant; test: Whole-cell ADPR-induced currents, HEK293, G1389A mutant; format: cell-based; details: 3 µM and 100 µM ADPR (Fig. 3 C)
Procedure, shortened: as §1

[10] = target: hTRPM2 R1433L mutant (Homo sapiens, UniProt O94759, R1433L); test: Whole-cell ADPR-induced currents, HEK293, R1433L mutant; format: cell-based; details: R1433L (Fig. 5 E)
hTRPM2 R1433L mutant, sequence (O94759 whole entry R1433L): as the sequence (O94759 whole entry T1347Y) above, with Y1347T, R1433L counted along it
Procedure, shortened: as §1

[11] = target: hTRPM2 T1347F mutant (Homo sapiens, UniProt O94759, T1347F); test: Whole-cell ADPR-induced currents, HEK293, T1347F mutant; format: cell-based
hTRPM2 T1347F mutant, sequence (O94759 whole entry T1347F): as the sequence (O94759 whole entry T1347Y) above, with Y1347F counted along it

[12] = target: hTRPM2 L1379S mutant (Homo sapiens, UniProt O94759, L1379S); test: Whole-cell ADPR-induced currents, HEK293, L1379S mutant; format: cell-based
hTRPM2 L1379S mutant, sequence (O94759 whole entry L1379S): as the sequence (O94759 whole entry T1347Y) above, with Y1347T, L1379S counted along it

[13] = target: hTRPM2 S1391A mutant (Homo sapiens, UniProt O94759, S1391A); test: Whole-cell ADPR-induced currents, HEK293, S1391A mutant; format: cell-based
hTRPM2 S1391A mutant, sequence (O94759 whole entry S1391A): as the sequence (O94759 whole entry T1347Y) above, with Y1347T, S1391A counted along it

[14] = target: hTRPM2 E1409A mutant (Homo sapiens, UniProt O94759, E1409A); test: Whole-cell ADPR-induced currents, HEK293, E1409A mutant; format: cell-based
hTRPM2 E1409A mutant, sequence (O94759 whole entry E1409A): as the sequence (O94759 whole entry T1347Y) above, with Y1347T, E1409A counted along it

[15] = target: hTRPM2 D1287A mutant (Homo sapiens, UniProt O94759, D1287A); test: Whole-cell ADPR-induced currents, HEK293, D1287A mutant; format: cell-based; details: ADPR 100 µM (Fig. 8)
hTRPM2 D1287A mutant, sequence (O94759 whole entry D1287A): as the sequence (O94759 whole entry T1347Y) above, with D1287A, Y1347T counted along it
Procedure, shortened: as §1

[16] = target: hTRPM2 Y1349S mutant (Homo sapiens, UniProt O94759, Y1349S); test: Whole-cell ADPR-induced currents, HEK293, Y1349S mutant; format: cell-based; details: Y1349S (Fig. 6 B)
hTRPM2 Y1349S mutant, sequence (O94759 whole entry Y1349S): as the sequence (O94759 whole entry T1347Y) above, with Y1347T, Y1349S counted along it
Procedure, shortened: as §1

[17] = target: hTRPM2 T1347I mutant (Homo sapiens, UniProt O94759, T1347I); test: Whole-cell ADPR-induced currents, HEK293, T1347I mutant; format: cell-based; details: T1347I (Fig. 5 C)
hTRPM2 T1347I mutant, sequence (O94759 whole entry T1347I): as the sequence (O94759 whole entry T1347Y) above, with Y1347I counted along it
Procedure, shortened: as §1

[18] = target: hTRPM2 R1433Q mutant (Homo sapiens, UniProt O94759, R1433Q); test: Whole-cell ADPR-induced currents, HEK293, R1433Q mutant; format: cell-based; details: R1433Q (Fig. 5 E)
hTRPM2 R1433Q mutant, sequence (O94759 whole entry R1433Q): as the sequence (O94759 whole entry T1347Y) above, with Y1347T, R1433Q counted along it
Procedure, shortened: as §1

[19] = target: hTRPM2 H1346W mutant (Homo sapiens, UniProt O94759, H1346W); test: Whole-cell ADPR-induced currents, HEK293, H1346W mutant; format: cell-based
hTRPM2 H1346W mutant, sequence (O94759 whole entry H1346W): as the sequence (O94759 whole entry T1347Y) above, with H1346W, Y1347T counted along it

[20] = target: hTRPM2 S1340A mutant (Homo sapiens, UniProt O94759, S1340A); test: Whole-cell ADPR-induced currents, HEK293, S1340A mutant; format: cell-based; details: ADPR 100 µM (Fig. 8)
hTRPM2 S1340A mutant, sequence (O94759 whole entry S1340A): as the sequence (O94759 whole entry T1347Y) above, with S1340A, Y1347T counted along it
Procedure, shortened: as §1

[21] = target: hTRPM2 H1346F mutant (Homo sapiens, UniProt O94759, H1346F); test: Whole-cell ADPR-induced currents, HEK293, H1346F mutant; format: cell-based; details: H1346F (Fig. 5 B)
hTRPM2 H1346F mutant, sequence (O94759 whole entry H1346F): as the sequence (O94759 whole entry T1347Y) above, with H1346F, Y1347T counted along it
Procedure, shortened: as §1

T1 sequence (O94759 whole entry G1389A): as the sequence (O94759 whole entry T1347Y) above, with Y1347T, G1389A counted along it

H2O2-induced current [1]: failed to induce a current
Compound: OO [H2O2]

Channel activation by calcium [2]: readily activated
Compound: [Ca+2] [calcium]

Hill slope [4]: 1.3
Hill slope [5]: 1.6
Hill slope [6]: 2.6
Channel function with ADPR [7]: lack of channel function
Channel activation by ADPR [9]: failed to be activated
Response to ADPR [10]: no response
Hill slope [11]: 1.2
Hill slope [12]: 1.0
Hill slope [13]: 2.7
Hill slope [14]: 1.5
Activity induced by ADPR [15]: normal activity
Channel sensitivity to ADPR [17]: completely lost sensitivity
Response to ADPR [18]: no response
Hill slope [19]: 2.0
Activity induced by ADPR [20]: normal activity
Channel sensitivity to ADPR [21]: completely insensitive
Compound: adenosine diphosphate ribose [ADPR]
Impact of mutation on ADPR binding to the NUDT9-H domain [3]: little impact
Channel activation by ADPR [8]: did not significantly alter channel activation
Channel activation by ADPR [16]: neither Y1349A nor Y1349S mutant could be activated
